The text below walks through data of PMC7220363 (Drug Design, Development and Therapy, 2020).

For one assay, the target named is mTOR enzyme (Homo sapiens, UniProt P42345). Nature of the assay: mTOR enzyme assay. In kind it is biochemical. Particulars: for Selectivity: PI3Kα IC50 relative to mTOR IC50 (table column); for inhibitory activity against mTOR (in words): derivatives with a para-substituent group on R3.
The target of the next assay is PI3Kα (p110α/p85α) (Homo sapiens, UniProt P42336). In words: PI3Kα enzyme assay. In kind it is biochemical. The gist of the method:
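Purchased recombinant PI3K enzyme (α, β, δ as p110/p85α; γ as p120γ) was mixed with the PIP2:3PS lipid substrate, and the reaction was started with ATP from a 250 µM solution. Luminescence was read by ADP-Glo. Inhibition was normalised to DMSO and no-enzyme controls, with IC50 averaged over two runs.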

Chain of PI3Kα (p110α/p85α) (P42336 whole entry): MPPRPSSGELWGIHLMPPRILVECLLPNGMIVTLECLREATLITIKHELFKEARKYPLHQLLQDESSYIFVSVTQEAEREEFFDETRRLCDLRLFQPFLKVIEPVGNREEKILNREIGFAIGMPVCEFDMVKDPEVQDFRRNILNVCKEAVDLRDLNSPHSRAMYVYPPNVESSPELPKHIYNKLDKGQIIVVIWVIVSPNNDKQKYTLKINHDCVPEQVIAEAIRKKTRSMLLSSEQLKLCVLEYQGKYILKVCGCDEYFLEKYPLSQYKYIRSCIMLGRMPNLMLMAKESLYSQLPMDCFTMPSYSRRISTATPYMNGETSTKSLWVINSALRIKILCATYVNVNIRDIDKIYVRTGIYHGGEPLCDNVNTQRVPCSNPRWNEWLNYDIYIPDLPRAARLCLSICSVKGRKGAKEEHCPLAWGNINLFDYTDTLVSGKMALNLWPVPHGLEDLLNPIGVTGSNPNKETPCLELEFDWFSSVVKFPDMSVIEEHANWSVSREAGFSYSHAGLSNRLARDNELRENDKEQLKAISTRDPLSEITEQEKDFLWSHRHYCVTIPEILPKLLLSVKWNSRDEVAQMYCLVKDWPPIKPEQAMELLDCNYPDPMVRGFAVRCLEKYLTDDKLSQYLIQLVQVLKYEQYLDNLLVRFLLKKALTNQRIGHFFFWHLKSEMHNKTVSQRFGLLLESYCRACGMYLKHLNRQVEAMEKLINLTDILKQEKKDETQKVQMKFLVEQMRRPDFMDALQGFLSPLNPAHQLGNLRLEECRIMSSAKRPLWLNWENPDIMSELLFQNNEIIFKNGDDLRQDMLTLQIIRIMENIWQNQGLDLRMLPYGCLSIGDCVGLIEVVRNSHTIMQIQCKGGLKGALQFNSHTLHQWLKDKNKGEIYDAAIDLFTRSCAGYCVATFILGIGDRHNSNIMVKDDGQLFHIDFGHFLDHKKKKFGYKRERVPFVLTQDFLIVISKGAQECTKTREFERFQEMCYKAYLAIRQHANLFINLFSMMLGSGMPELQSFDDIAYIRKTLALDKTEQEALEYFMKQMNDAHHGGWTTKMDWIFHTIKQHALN
Chain of PI3Kα (p110α/p85α) (P27986 whole entry partner): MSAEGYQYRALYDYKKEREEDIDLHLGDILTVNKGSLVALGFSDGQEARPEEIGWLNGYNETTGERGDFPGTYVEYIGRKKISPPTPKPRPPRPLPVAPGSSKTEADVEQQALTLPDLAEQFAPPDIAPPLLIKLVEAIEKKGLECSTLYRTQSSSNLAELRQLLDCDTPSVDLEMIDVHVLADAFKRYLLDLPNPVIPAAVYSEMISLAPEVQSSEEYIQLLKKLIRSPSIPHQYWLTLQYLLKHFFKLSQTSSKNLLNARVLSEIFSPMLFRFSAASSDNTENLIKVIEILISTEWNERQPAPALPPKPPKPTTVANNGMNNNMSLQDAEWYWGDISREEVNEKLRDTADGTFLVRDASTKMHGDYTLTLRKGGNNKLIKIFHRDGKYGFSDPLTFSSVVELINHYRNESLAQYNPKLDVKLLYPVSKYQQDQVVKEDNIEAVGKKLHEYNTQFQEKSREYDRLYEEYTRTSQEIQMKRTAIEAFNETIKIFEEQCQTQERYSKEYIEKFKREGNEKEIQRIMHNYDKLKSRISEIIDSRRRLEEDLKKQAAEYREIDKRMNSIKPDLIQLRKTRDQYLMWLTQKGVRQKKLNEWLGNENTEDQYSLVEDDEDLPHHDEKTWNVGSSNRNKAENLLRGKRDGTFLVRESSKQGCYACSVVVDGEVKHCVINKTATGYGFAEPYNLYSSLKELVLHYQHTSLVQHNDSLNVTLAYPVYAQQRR

As a reminder, the IC50 is the midpoint of a concentration-inhibition curve. Read a low IC50 as higher potency. On mTOR enzyme, `COC(=O)CCSc1nc2n(n1)C(c1cccc(O)c1)C(C(=O)Nc1cncc(C)c1)=C(C)N2` (stereo not shown) [3a, Methyl 3-((7-(3-Hydroxyphenyl)-5-Methyl-6-((5-Methylpyridin-3-yl) Carbamoyl)-4,7-Dihydro-[1,2,4] Triazolo[1,5-a]Pyrimidin-2-yl)Thio)Propanoate] yielded an IC50 of 260 nM and a Selectivity of 14. The same compound had an IC50 on PI3Kα (p110α/p85α) of 3560 nM.
With `COC(=O)CCSc1nc2n(n1)C(c1ccc(O)cc1)C(C(=O)Nc1cncc(C)c1)=C(C)N2` (stereo not shown) [3b, Methyl 3-((7-(4-Hydroxyphenyl)-5-Methyl-6-((5-Methylpyridin-3-yl) Carbamoyl)-4,7-Dihydro-[1,2,4]Triazolo[1,5-a]Pyrimidin-2-yl)Thio)Propanoate], at mTOR enzyme, the IC50 stood at 2210 nM, the Selectivity is recorded as greater than 5 and the “inhibitory activity against mTOR (in words)” value (from here on “inhibitory activity”) is on record as “low inhibitory activity against mTOR”. Also, the IC50 on PI3Kα (p110α/p85α) is greater than 10000 nM.
With `COC(=O)CCSc1nc2n(n1)C(c1cc(C)cc(C)c1)C(C(=O)Nc1cncc(C)c1)=C(C)N2` (stereo not shown) [3f, Methyl 3-((7-(3,5-Dimethylphenyl)-5-Methyl-6-((5-Methylpyridin-3-yl) Carbamoyl)-4,7-Dihydro-[1,2,4]Triazolo[1,5-a]Pyrimidin-2-yl)Thio)Propanoate], the IC50 was 529 nM against mTOR enzyme and 433 nM on PI3Kα (p110α/p85α). Further, the Selectivity on mTOR enzyme is reported as 0.8.
In the same order, the values of `COC(=O)CCSc1nc2n(n1)C(c1cccc(OC)c1)C(C(=O)Nc1ccc(OC)cc1)=C(C)N2` (stereo not shown) [2c, Methyl 3-((7-(3-Methoxyphenyl)-6-((4-Methoxyphenyl)Carbamoyl)-5-Methyl-4,7-Dihydro-[1,2,4]Triazolo[1,5-a]Pyrimidin-2-yl)Thio)Propanoate] are 139 nM, 1050 nM and 8.
Taken in the same sequence, the figures for `COc1ccc(NC(=O)C2=C(C)Nc3nc(SCCC4OCCO4)nn3C2c2cccc(OC)c2)cc1` (stereo not shown) [2h, 2-((2-(1,3-Dioxolan-2-yl)Ethyl)Thio)-7-(3-Methoxyphenyl)-N-(4-Methoxyphenyl)-5-Methyl-4,7-Dihydro-[1,2,4]Triazolo[1,5-a]Pyrimidine-6-Carboxamide] were 359 nM, 3200 nM and 9.
In the case of `COC(=O)CCSc1nc2n(n1)C(c1ccc(C)cc1)C(C(=O)Nc1cncc(C)c1)=C(C)N2` (stereo not shown) [3d, Methyl 3-((5-Methyl-6-((5-Methylpyridin-3-yl)Carbamoyl)-7-(p-Tolyl)-4,7 -Dihydro-[1,2,4]Triazolo[1,5-a]Pyrimidin-2-yl)Thio)Propanoate], on mTOR enzyme, half-maximal inhibition (IC50) was put at 932 nM, the Selectivity is recorded as 8 and the “inhibitory activity” value was “low inhibitory activity against mTOR”. Further, the midpoint of inhibition on PI3Kα (p110α/p85α), the IC50, lay at 7360 nM.
On mTOR enzyme, `COC(=O)CCSc1nc2n(n1)C(c1ccccc1C)C(C(=O)Nc1cncc(C)c1)=C(C)N2` (stereo not shown) [3e, Methyl 3-((5-Methyl-6-((5-Methylpyridin-3-yl)Carbamoyl)-7-(o-Tolyl)-4,7-Dihydro-[1,2,4]Triazolo[1,5-a]pyrimidin-2-yl)Thio)Propanoate] yielded an IC50 of 479 nM and a Selectivity of 6. Also, the IC50 against PI3Kα (p110α/p85α) worked out at 2770 nM.
At mTOR enzyme, `COc1cccc(C2C(C(=O)Nc3cccnc3)=C(C)Nc3nc(SCCC4OCCO4)nn32)c1` (stereo not shown) [1b, 2-((2-(1,3-Dioxolan-2-yl)Ethyl)Thio)-7-(3-Methoxyphenyl)-5-Methyl-N-(Pyridin-3-yl)-4,7-Dihydro-[1,2,4]Triazolo[1,5-a]Pyrimidine-6-Carboxamide] gave an IC50 of 50 nM and a Selectivity of 16. The compound further yielded an IC50 against PI3Kα (p110α/p85α) of 793 nM.
Taken in the same sequence, the figures for `COc1cccc(C2C(C(=O)Nc3cccc(C(C)=O)c3)=C(C)Nc3nc(SCCC4OCCO4)nn32)c1` (stereo not shown) [2i, 2-((2-(1,3-Dioxolan-2-yl)Ethyl)Thio)-N-(3-Acetylphenyl)-7-(3-Methoxyphenyl)-5-Methyl-4,7-Dihydro-[1,2,4]Triazolo[1,5-a]Pyrimidine-6-Carboxamide] were 92 nM, 29 and 2680 nM.
Taken in the same sequence, the figures for `COc1cccc(C2C(C(=O)Nc3ccc(C(C)=O)cc3)=C(C)Nc3nc(SCCC4OCCO4)nn32)c1` (stereo not shown) [2j, 2-((2-(1,3-Dioxolan-2-yl)Ethyl)Thio)-N-(4-Acetylphenyl)-7-(3-Methoxyphenyl)-5-Methyl-4,7-Dihydro-[1,2,4]Triazolo[1,5-a]Pyrimidine-6-Carboxamide] were 184 nM, 5 and 952 nM.
Taken in the same sequence, the figures for `COc1cccc(C2C(C(=O)Nc3cncc(C)c3)=C(C)Nc3nc(SCCC4OCCO4)nn32)c1` (stereo not shown) [2f, 2-((2-(1,3-Dioxolan-2-yl)Ethyl)Thio)-7-(3-Methoxyphenyl)-5-Methyl-N-(5-Methylpyridin-3-yl)-4,7-Dihydro-[1,2,4]Triazolo[1,5-a]Pyrimidine-6-Carboxamide] were 28 nM, 7 and 193 nM.
Regarding `COC(=O)CCSc1nc2n(n1)C(c1ccccc1)C(C(=O)Nc1cncc(C)c1)=C(C)N2` (stereo not shown) [3c, Methyl 3-((5-Methyl-6-((5-Methylpyridin-3-yl)carbamoyl)-7-Phenyl-4,7- Dihydro-[1,2,4]Triazolo[1,5-a]Pyrimidin-2-yl)Thio)Propanoate], on mTOR enzyme, the midpoint of inhibition, the IC50, lay at 246 nM and the Selectivity was found to be 3. This compound also displayed an IC50 against PI3Kα (p110α/p85α) of 703 nM.
A word on the inhibition: it is the change of the read-out against control, counted positive when it falls. Turning to `COCCCSc1nc2n(n1)C(c1cccc(OC)c1)C(C(=O)Nc1cccnc1)=C(C)N2` (stereo not shown) [1a, 7-(3-Methoxyphenyl)-2-((3-Methoxypropyl)Thio)-5-Methyl-N-(Pyridin-3-yl)-4,7-Dihydro-[1,2,4]Triazolo[1,5-a]Pyrimidine-6-Carboxamide], at mTOR enzyme, the IC50 turned out to be 167 nM and the Selectivity is recorded as 9. In addition, on mTOR enzyme (read-out: mTOR enzyme inhibition rate), the inhibition at 10 µM amounted to 91.8%. Further, the IC50 at PI3Kα (p110α/p85α) amounted to 1580 nM.
On to `COC(=O)CCSc1nc2n(n1)C(c1cccc(OC)c1)C(C(=O)Nc1cccc(C(C)=O)c1)=C(C)N2` (stereo not shown) [2d, Methyl 3-((6-((3-Acetylphenyl)Carbamoyl)-7-(3-Methoxyphenyl)-5-Methyl-4,7-Dihydro-[1,2,4]Triazolo[1,5-a]Pyrimidin-2-yl)Thio)Propanoate], for which, on mTOR enzyme, the IC50 stood at 23 nM and the Selectivity was determined as 10. This compound gave a half-inhibitory concentration (IC50) on PI3Kα (p110α/p85α) of 228 nM.
In the same order, the values of `COC(=O)CCSc1nc2n(n1)C(c1cccc(OC)c1)C(C(=O)Nc1ccc(C(C)=O)cc1)=C(C)N2` (stereo not shown) [2e, Methyl 3-((6-((4-Acetylphenyl)Carbamoyl)-7-(3-Methoxyphenyl)-5-Methyl-4,7-Dihydro-[1,2,4]Triazolo[1,5-a]Pyrimidin-2-yl)Thio)Propanoate] are 72 nM, 4 and 254 nM.
As for `COC(=O)CCSc1nc2n(n1)C(c1ccc(F)cc1)C(C(=O)Nc1cncc(C)c1)=C(C)N2` (stereo not shown) [3g, Methyl 3-((7-(4-Fluorophenyl)-5-Methyl-6-((5-Methylpyridin-3-yl)carbamoyl)-4,7-Dihydro-[1,2,4] Triazolo[1,5-a]Pyrimidin-2-yl)Thio)Propanoate], on mTOR enzyme, the IC50 was determined as 1770 nM, the Selectivity is listed as greater than 6 and the “inhibitory activity” value is “low inhibitory activity against mTOR”. Besides, on PI3Kα (p110α/p85α), the IC50 was greater than 10000 nM.
As to `COc1cccc(C2C(C(=O)Nc3cccc(F)c3)=C(C)Nc3nc(SCCC4OCCO4)nn32)c1` (stereo not shown) [2g, 2-((2-(1,3-Dioxolan-2-yl)Ethyl)Thio)-N-(3-Fluorophenyl)-7-(3-Methoxyphenyl)-5-Methyl-4,7-Dihydro-[1,2,4]Triazolo[1,5-a]Pyrimidine-6-Carboxamide], on mTOR enzyme, the midpoint of inhibition, the IC50, lay at 313 nM and the Selectivity stood at 3. For the same compound, the IC50 at PI3Kα (p110α/p85α) turned out to be 844 nM.
Taken in the same sequence, the figures for `COC(=O)CCSc1nc2n(n1)C(c1cccc(F)c1)C(C(=O)Nc1cncc(C)c1)=C(C)N2` (stereo not shown) [3h, Methyl 3-((7-(3-Fluorophenyl)-5-Methyl-6-((5-Methylpyridin-3-yl)Carbamoyl)-4,7-Dihydro-[1,2,4] Triazolo[1,5-a]Pyrimidin-2-yl)Thio)Propanoate] were 326 nM, 2 and 738 nM.
At mTOR enzyme, `COC(=O)CCSc1nc2n(n1)C(c1cccc(OC)c1)C(C(=O)Nc1cccc(F)c1)=C(C)N2` (stereo not shown) [2b, Methyl 3-((6-((3-Fluorophenyl)Carbamoyl)-7-(3-Methoxyphenyl)-5-Methyl-4,7-Dihydro-[1,2,4]Triazolo[1,5-a]Pyrimidin-2-yl)Thio)Propanoate] had an IC50 of 124 nM and a Selectivity of 4. The same compound came in with an IC50 against PI3Kα (p110α/p85α) of 437 nM.
